Reference: ChEMBL document CHEMBL3865799, “Synthesis of a series of novel dihydroartemisinin monomers and dimers containing chalcone as a linker and their anticancer activity” (Eur J Med Chem, 2016)

Experiments:
[1] = Cytotoxicity against human PC3 cells assessed as cell growth inhibition at 0.5 uM after 48 hrs by MTT assay; type: functional; settings: PC-3, 48 h, read-out: GI
Procedure, shortened: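 Adherent lines at 70–75% confluence, grown at 37 °C in 5% CO2 with 10% FCS. Exposed 48 h to compound in DMSO (vehicle <0.2% v/v). MTT dye added 3 h before termination; formazan dissolved in DMSO, OD 570 nm with 620 nm reference. Growth inhibition expressed as % of untreated; IC50 taken from the dose series.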

HL-60 = test: Induction of apoptosis in human HL60 cells assessed as blebs formation after 24 hrs phase contrast microscopic analysis; type: functional, cell-based
Procedure, shortened: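 HL-60 cells at 0.5 × 10^6 cells/ml treated 24 h with compound at 0.2, 0.5, 1 or 5 (DMSO vehicle). Treated and control cells photographed under a phase contrast microscope at 20× and scored for morphology.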

[2] = Lipophilicity, log P of the compound at pH 7; type: physicochemical; settings: buffer
[3] = Cell cycle arrest in human HL60 cells assessed as accumulation at subG0 phase at 1 uM after 24 hrs by propidium iodide-DNA fluorescence based FACS analysis (reference value: 5 %); type: functional; settings: HL-60
Procedure, shortened: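 HL-60 cells seeded at 0.5 × 10^6 cells/ml, exposed 24 h to compound (DMSO vehicle, <0.2% v/v). Pelleted at 400×g, PBS-washed, fixed in 70% ethanol at 4 °C overnight. RNase A treatment at 37 °C for 1.30 h, then propidium iodide staining for 20 min. Flow cytometry on 10,000 events, FL2-A vs FL2-W; subG0 (apoptotic) and phase populations gated.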

| SMILES | inhibition of growth at 0.5 µM [1] [%] | Activity (HL-60) | logP [2] | Activity [3] [%] |
| --- | --- | --- | --- | --- |
| C[C@H]1[C@@H](OCCOc2cccc(C(=O)/C=C/c3ccc(O)cc3)c2)O[C@@H]2O[C@@]3(C)CC[C@H]4[C@H](C)CC[C@@H]1[C@@]24OO3 | 15.2 | Dose-dependent effect | -5.96 | 65 |
| C[C@H]1[C@@H](OCCOc2ccc(/C=C/C(=O)c3ccc(O)cc3)cc2)O[C@@H]2O[C@@]3(C)CC[C@H]4[C@H](C)CC[C@@H]1[C@@]24OO3 | 19.3 | Dose-dependent effect | -5.96 | – |
